{"data": "Measurements from different studies", "target": "Serine/threonine-protein kinase 3 (STK3, Homo sapiens, UniProt Q13188)", "Residues used in one study (Q13188 1-491)": "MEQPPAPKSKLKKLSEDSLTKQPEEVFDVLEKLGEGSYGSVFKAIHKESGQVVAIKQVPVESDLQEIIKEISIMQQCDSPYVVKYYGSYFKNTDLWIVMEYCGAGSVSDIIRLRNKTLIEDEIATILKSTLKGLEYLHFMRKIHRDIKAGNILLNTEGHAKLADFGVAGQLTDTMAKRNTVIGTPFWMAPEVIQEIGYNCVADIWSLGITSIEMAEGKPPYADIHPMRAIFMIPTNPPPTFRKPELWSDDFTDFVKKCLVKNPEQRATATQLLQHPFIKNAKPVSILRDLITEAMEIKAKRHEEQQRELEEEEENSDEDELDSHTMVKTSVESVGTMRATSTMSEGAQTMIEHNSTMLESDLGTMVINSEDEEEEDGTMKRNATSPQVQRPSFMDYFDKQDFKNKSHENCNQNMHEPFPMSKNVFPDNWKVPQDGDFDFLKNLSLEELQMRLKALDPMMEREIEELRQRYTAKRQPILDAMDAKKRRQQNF", "note": "Lines come from different studies, so protocols differ."}
{"SMILES": "O=C(Nc1cnn(-c2csc(C(=O)NC3COC3)c2)c1)Nc1ccccc1Cl", "assay": "enzyme activity, inhibitor", "conditions": "5 µM", "quantity": "remaining activity", "value": "120%"}
{"SMILES": "COc1cc2ncnc(Nc3ccc(Oc4ccccc4)c(C)c3C)c2cc1OC", "assay": "enzyme activity, inhibitor", "conditions": "1 µM", "quantity": "inhibition", "value": "1%"}
{"SMILES": "CC1(C)NC(=O)c2[nH]c3c(Cl)c(Cl)ccc3c2C1C#N (centres unmarked)", "assay": "thermal stability, DSF", "conditions": "10 µM", "quantity": "ΔTm", "value": "0.2 °C"}
{"SMILES": "COc1cc(/C=C/C(=O)CC(=O)/C=C/c2ccc(O)c(OC)c2)ccc1O", "assay": "enzyme activity, inhibitor", "conditions": "1 µM", "quantity": "activity vs control", "value": "42%"}
{"SMILES": "N#CCCc1ccc2c(c1)-c1[nH]c3ccc([N+](=O)[O-])cc3c1CC(=O)N2", "assay": "cell-free assay", "conditions": "0.5 µM", "quantity": "remaining signal", "value": "40.9%"}
{"SMILES": "CC(C)(O)[C@H]1CC[C@H](Nc2ccc3ncc(-c4cccc(C(F)(F)F)c4)n3n2)CC1", "assay": "enzyme activity, inhibitor", "conditions": "1 µM", "quantity": "remaining activity", "value": "73.9%"}
{"SMILES": "CN(C)C(=O)Cn1cc(-c2nc(C3(c4ccc(-c5cnc(N)nc5)cc4)CC3)no2)cn1", "assay": "cell-free assay, competition with immobilised ligand", "conditions": "1 µM", "quantity": "remaining binding", "value": "100%"}
{"SMILES": "Cn1c2c(c3ccc(Cl)c(Cl)c31)C(C#N)C1(CCOCC1)NC2=O (centres unmarked)", "assay": "thermal stability, DSF", "conditions": "10 µM", "quantity": "ΔTm", "value": "-0.1 °C"}
{"SMILES": "Cc1sc(C(=O)NC2COC2)cc1-n1cc(NC(=O)Nc2c(F)cccc2Cl)cn1", "assay": "enzyme activity, inhibitor", "conditions": "10 µM", "quantity": "remaining activity", "value": "93.9%"}
{"SMILES": "CC(C)(C)c1nc2c(s1)c1nc(N)ncc1c1ccc(NS(=O)(=O)c3c(F)cccc3F)c(F)c12", "assay": "enzyme activity, inhibitor, radiometric", "conditions": "1 µM", "quantity": "remaining activity", "value": "89%"}
{"SMILES": "Cc1c(NC(=O)c2cc(C(N)=O)nc3cc(F)ccc23)c(C(F)(F)F)nn1Cc1ccc(C(C)(C)C)cc1", "assay": "cell-free assay, competition with immobilised ligand", "conditions": "1 µM", "quantity": "remaining binding", "value": "90%"}
{"SMILES": "CN1CC(Oc2cnc(C#N)cc2-c2ccn3nc(NC(=O)C4CC4)cc3c2)C1", "assay": "enzyme activity, inhibitor", "conditions": "1 µM", "quantity": "inhibition", "value": "4%"}
{"SMILES": "O=C(Nc1cccnn1)N1CCC(=Cc2cccc(Oc3ccc(C(F)(F)F)cn3)c2)CC1", "assay": "cell-free assay, competition with immobilised ligand", "conditions": "1 µM", "quantity": "remaining binding", "value": "100%"}
{"SMILES": "Nc1nc(NC2CCCCC2)sc1C(=O)c1ccccc1", "assay": "enzyme activity, inhibitor", "conditions": "10 µM", "quantity": "remaining activity", "value": "97%"}
{"SMILES": "Cn1c2c(c3ccc(Cl)c(Cl)c31)C(C#N)C1(CCCC1)NC2=O (centres unmarked)", "assay": "thermal stability, DSF", "conditions": "10 µM", "quantity": "ΔTm", "value": "0.4 °C"}
{"SMILES": "CCN(CC)CCNC(=O)c1c(C)[nH]c(/C=C2\\C(=O)Nc3ccc(F)cc32)c1C", "assay": "cell-free assay", "conditions": "0.5 µM", "quantity": "remaining signal", "value": "24.8%"}
{"SMILES": "Cn1c2c(c3ccc(Cl)c(Cl)c31)C(C#N)C(C)(C)NC2=O (centres unmarked)", "assay": "thermal stability, DSF", "conditions": "10 µM", "quantity": "ΔTm", "value": "0.4 °C"}
{"SMILES": "Cn1nc(C(F)(F)F)cc1-c1cnc(N2CCc3cc(S(=O)(=O)Nc4c(F)cc(Cl)cc4F)cc(N4CCCC4=O)c32)nc1", "assay": "cell-free assay, competition with immobilised ligand", "conditions": "1 µM", "quantity": "remaining binding", "value": "90%"}
{"SMILES": "CNC(=O)c1cc(Oc2ccc(NC(=O)Nc3ccc(Cl)c(C(F)(F)F)c3)cc2)ccn1", "assay": "cell-free assay, inhibitor", "conditions": "0.3 µM", "quantity": "inhibition", "value": "7%"}
{"SMILES": "CCOC(=O)c1cc2cc(-c3cc(C(=O)NCc4ccc(C(=O)O)cc4)nn3C)ccc2[nH]1", "assay": "cell-free assay, competition with immobilised ligand", "conditions": "0.1 µM", "quantity": "remaining binding", "value": "96%"}
{"SMILES": "Cn1c2c(Cl)c(Cl)ccc2c2cc[nH]c(=O)c21", "assay": "thermal stability, DSF", "conditions": "10 µM", "quantity": "ΔTm", "value": "1.9 °C"}
{"SMILES": "CC1=C(C#N)C(c2ccc3c(c2)c(NC(=O)c2ccccc2C)nn3C)C(C#N)=C(C)N1", "assay": "cell-free assay, competition with immobilised ligand", "conditions": "1 µM", "quantity": "remaining binding", "value": "100%"}
{"SMILES": "CN(C)S(=O)(=O)c1ccc2c(c1)/C(=C/c1cc3c([nH]1)CCCC3)C(=O)N2", "assay": "cell-free assay", "conditions": "0.5 µM", "quantity": "remaining signal", "value": "24.3%"}
{"SMILES": "Cn1c2c(c3ccccc31)C(C#N)C(C)(C)NC2=O (centres unmarked)", "assay": "thermal stability, DSF", "conditions": "10 µM", "quantity": "ΔTm", "value": "-0.5 °C"}
{"SMILES": "O=C1NC(=O)c2cc(Nc3ccc(F)cc3)c(Nc3ccc(F)cc3)cc21", "assay": "cell-free assay", "conditions": "0.5 µM", "quantity": "remaining signal", "value": "90.7%"}
{"SMILES": "CNCc1ccc(-c2cc(-c3nc(-c4ccc(S(=O)(=O)C(C)C)cc4)cnc3N)on2)cc1", "assay": "enzyme activity, inhibitor", "conditions": "2 µM", "quantity": "inhibition", "value": "43%"}
{"SMILES": "Oc1cccc(-c2nc(N3CCOCC3)c3oc4ncccc4c3n2)c1", "assay": "enzyme activity, inhibitor", "conditions": "10 µM", "quantity": "remaining activity", "value": "115%"}
{"SMILES": "CCN1CCN(Cc2ccc(NC(=O)c3ccc(C)c(Oc4ccnc5[nH]ccc45)c3)cc2C(F)(F)F)CC1", "assay": "target engagement in cells, inhibitor, chemoproteomics", "test system": "Huh-7", "conditions": "10 µM", "quantity": "inhibition", "value": "-56.5%"}
{"SMILES": "Cc1ccc(Nc2nccc(N(C)c3ccc4c(C)n(C)nc4c3)n2)cc1S(N)(=O)=O", "assay": "cell-free assay, inhibitor", "conditions": "10 µM", "quantity": "inhibition", "value": "4%"}
{"SMILES": "CC(=O)C1=C(C)N(c2cccc(C(F)(F)F)c2)C(=O)N[C@@H]1c1ccc(C#N)nc1", "assay": "cell-free assay, competition with immobilised ligand", "conditions": "1 µM", "quantity": "remaining binding", "value": "93.1%"}
{"SMILES": "COc1cc(Cl)c(C(=O)N[C@@H](CN[C@H]2CC[C@@H](N)CC2)Cc2ccc(C#N)cc2)cc1-c1ccc(CN[C@H](C)c2ccc(C)cc2)o1", "assay": "enzyme activity, inhibitor", "conditions": "1 µM", "quantity": "remaining activity", "value": "97%"}
{"SMILES": "Nc1ncnc2occ(-c3ccc(NC(=O)Nc4cc(C(F)(F)F)ccc4F)cc3)c12", "assay": "cell-free assay, inhibitor", "conditions": "20 µM", "quantity": "remaining signal", "value": "6.6%"}
{"SMILES": "CNc1cccc2cc(C(=O)Nc3ccc(C(=O)O)cc3)c(=O)[nH]c12", "assay": "enzyme activity, inhibitor", "conditions": "10 µM", "quantity": "inhibition", "value": "4.2%"}
{"SMILES": "COc1cc(Nc2cnc(C#N)c(O[C@H](C)CN(C)C)n2)ncc1-c1cnn(C)c1", "assay": "enzyme activity, inhibitor, radiometric", "conditions": "10 µM", "quantity": "remaining activity", "value": "30%"}
{"SMILES": "FC(F)(F)Oc1cccc(-c2cnc3ccc(-c4ccncc4)nn23)c1", "assay": "enzyme activity, inhibitor, radiometric", "conditions": "5 µM", "quantity": "activity vs control", "value": "71%"}
{"SMILES": "CC(C)(C)C(=O)c1sc(NC2CCCCC2)nc1N", "assay": "enzyme activity, inhibitor", "conditions": "10 µM", "quantity": "remaining activity", "value": "104%"}
{"SMILES": "N#CC1(c2ccccn2)CCN(Cc2cc(C(=O)N3CCCC3)c(=O)n3ccccc23)CC1", "assay": "cell-free assay, competition with immobilised ligand", "conditions": "1 µM", "quantity": "remaining binding", "value": "92%"}
{"SMILES": "Cn1c(=O)n(-c2ccc(C(C)(C)C#N)cc2)c2c3cc(-c4cnc5ccccc5c4)ccc3ncc21", "assay": "enzyme activity, inhibitor", "conditions": "10 µM", "quantity": "remaining activity", "value": "89%"}
